From PubChem BioAssay come the findings set out here.

A short description of assay [1]: inhibitors of TNFa-induced NFkB p65 translocation, primary screen, imaging, HUVEC, MLSMR starter and 10KST1 sets (AID 438;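 active = inhibition above 20% together with a positive visual image hit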;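 note: compound added about 3h40 before a 20 min TNFalpha stimulation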;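 for inhibition: signal is the nuclear over cytoplasmic p65 intensity ratio per well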). Conditions: HUVEC TNFa-induced p65 nuclear translocation; cell count: measured here: nuclei count (cytotoxicity indicator), at 2.08 µM; inhibition: at 2 µM, stronger effect = higher value, 0% TNFa-plus-vehicle, 100% no-TNFa wells.
Assay [2] in a line: endothelial E-selectin expression blockers – imaging, HUVEC, immunofluorescence, MLSMR starter and 10KST1 sets, primary screen (AID 487;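 active = visually confirmed hit in the image check and inhibition above 20%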;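 for inhibition: signal is fraction of cell area covered by stained E-selectin grains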;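 for nuclei count: 100% = median nuclei count of all wells on the same plate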). As to conditions: HUVEC TNFalpha-induced E-selectin immunofluorescence imaging, at 2 µM; inhibition: stronger effect = higher value; nuclei count: measured here: cell number, toxicity.
A short description of assay [3]: Primary imaging screen for DUSP6 inhibitors that restore phospho-Erk in transfected HeLa cells, chemical complementation (AID 609;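 active = compounds giving at least 50% inhibition in the cell-based MKP-3 phosphatase rescue imaging test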;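 for inhibition: phospho-Erk level distribution per well compared with pooled transfected vehicle control wells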). As to conditions: HeLa MKP-3 transfected, phospho-Erk imaging KS statistic, at 10 µM, cells stimulated with TPA for 15 min.
For assay [4], the target named is Dual specificity protein phosphatase 6 (Homo sapiens) (UniProt Q16828). Described as above. As to conditions: HeLa MKP-3 transfected, phospho-Erk imaging KS statistic; at 10 µM; stronger effect = higher value; cells stimulated with TPA for 15 min.
Dual specificity protein phosphatase 6 (Homo sapiens), sequence (Q16828 whole entry, looked up): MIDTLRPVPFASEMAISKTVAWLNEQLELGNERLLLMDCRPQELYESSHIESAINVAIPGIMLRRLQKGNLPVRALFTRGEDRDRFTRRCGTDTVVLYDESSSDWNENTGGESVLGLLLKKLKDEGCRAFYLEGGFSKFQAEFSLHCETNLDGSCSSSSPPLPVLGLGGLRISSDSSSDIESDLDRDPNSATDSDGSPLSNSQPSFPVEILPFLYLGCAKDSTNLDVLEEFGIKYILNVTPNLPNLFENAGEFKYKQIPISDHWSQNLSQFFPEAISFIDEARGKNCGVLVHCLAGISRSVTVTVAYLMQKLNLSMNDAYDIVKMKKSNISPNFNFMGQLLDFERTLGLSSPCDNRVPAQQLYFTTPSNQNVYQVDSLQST
Assay [5] has as its target Voltage-gated potassium channel subunit beta-2 (Rattus norvegicus) (UniProt P62483). The assay can be described thus: inhibitors of rat Kvbeta2 reductase activity – biochemical, NADPH fluorescence, primary screen (AID 622;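 active = fluorescence slope higher than the sample average by over 3 SD, cut at about -0.22 in these data, passing the limit was not always enough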;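 note: slope of raw intensity against log time taken from 70 to 1610 s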). Conditions: recombinant KvBeta, 4-cyanobenzaldehyde reduction, at 10 µM, stronger effect = higher value.
For assay [6] the target is unchanged. The assay can be described thus: enhancers of rat Kvbeta2 NADPH turnover – biochemical, NADPH fluorescence, primary screen (AID 623).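 Note: fluorescence intensity change per second fitted from 20 to 320 s.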 As to conditions: Recombinant KvBeta, NADPH fluorescence decrease slope, 10 min; at 10 µM; stronger effect = lower value.
Assay [7] addresses Muscarinic acetylcholine receptor M4 (Homo sapiens) (UniProt P08173). Briefly: M4-linked GIRK flux change, two-sided – cell-based, HEK293 M4/GIRK, thallium flux, BTC-AM, M4 allosteric agonist project, primary screen (AID 625;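 active = fluorescence slope after compound addition differing from the mean of all tested samples at 99.7% confidence, mostly higher but some lower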;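 note: thallium influx through GIRK channels coupled to M4 in HEK293 cells with BTC-AM dye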). As to conditions: at 10 µM, actives lie on both sides. A digest of the protocol:
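System: HEK293 cells with M4 receptor and GIRK channels | Incubation: Cells overnight at 37 °C, BTC-AM loading 1 h, reads 2 min total | Technique: Kinetic BTC-AM fluorescence sampled at 1 Hz, 10 s pre-addition baseline | Measure: Post-addition slope, 15–24 s, of baseline-normalized fluorescence | Control set: Carbachol positive, DMSO negative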

The nature of assay [8]: inhibitors of larval lipid processing in zebrafish, primary screen, whole organism, PED6 fluorescence, gall bladder and intestine (AID 686;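 active = a full or partial loss of lipid-probe fluorescence in the fish gall bladder, intestine or both, judged by eye; inactive = no fluorescence loss, or compound toxic to the fish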;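 note: larvae 5 to 7 days old with five fish per well; signal comes from phospholipase A2 cleavage of quenched PED6 carried via bile; overnight exposure to compound and PED6 before scoring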). As to conditions: Zebrafish larvae PED6 lipid processing, fluorescence scoring; screened at 20 µM (by protocol). The gist of the method:
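Test system – live zebrafish larvae aged 5-7 days, whole organism · Buffer or medium – E3 fish medium · Reagent – quenched phospholipase substrate PED6, 100 nM final, ingested by larvae · Doses – 20 µM single dose · Incubation – overnight compound and PED6 incubation · Technique – visual fluorescence microscopy scoring of gall bladder, gut · Read-out basis – visual per-well fluorescence inhibition score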

Assay [9] in a line: loss of swimming-algae plug formation – whole organism, Chlamydomonas reinhardtii, WT vs cilia-less mutant, absorbance, 96-well, primary screen (AID 463189;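 active = inhibition at or above 50% relative to wild type and mutant plate controls; inactive = inhibition below 50%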;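 note: 0% = wild type cc124 cells in DMSO and 100% = ciliumless bld1 mutant cells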). As to conditions: Chlamydomonas reinhardtii gravitaxis, OD600 absorbance, 2 days; at 10 µM; stronger effect = higher value.
[10] abbreviates: measured here: cell density z-score.
[11] abbreviates: measured here: nuclear c-Myc green intensity z-score.
The mark [12] stands for this setting: measured here: nuclear pErk red intensity z-score, stronger effect = higher value.

Molecules are shown by their SMILES. Active and inactive are the calls of the source.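 Rule for the calls, unless noted: active = NADPH fluorescence slope more negative than the mean of all samples by about 3 SD, 99.7% confidence; inactive = the rest.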

Muscarinic acetylcholine receptor M4 (Homo sapiens), sequence (P08173 whole entry, looked up): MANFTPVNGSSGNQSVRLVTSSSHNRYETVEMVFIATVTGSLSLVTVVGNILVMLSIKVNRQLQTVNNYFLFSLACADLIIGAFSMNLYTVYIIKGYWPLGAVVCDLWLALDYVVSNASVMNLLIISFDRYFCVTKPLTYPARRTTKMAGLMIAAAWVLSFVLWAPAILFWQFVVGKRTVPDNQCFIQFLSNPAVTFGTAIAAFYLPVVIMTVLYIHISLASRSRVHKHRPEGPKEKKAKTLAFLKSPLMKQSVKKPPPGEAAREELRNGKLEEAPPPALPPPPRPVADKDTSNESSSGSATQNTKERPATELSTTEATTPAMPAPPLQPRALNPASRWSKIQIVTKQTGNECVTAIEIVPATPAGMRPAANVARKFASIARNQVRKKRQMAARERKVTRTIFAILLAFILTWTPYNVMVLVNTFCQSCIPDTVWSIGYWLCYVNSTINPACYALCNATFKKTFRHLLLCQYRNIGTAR
Voltage-gated potassium channel subunit beta-2 (Rattus norvegicus), sequence (P62483 whole entry, looked up): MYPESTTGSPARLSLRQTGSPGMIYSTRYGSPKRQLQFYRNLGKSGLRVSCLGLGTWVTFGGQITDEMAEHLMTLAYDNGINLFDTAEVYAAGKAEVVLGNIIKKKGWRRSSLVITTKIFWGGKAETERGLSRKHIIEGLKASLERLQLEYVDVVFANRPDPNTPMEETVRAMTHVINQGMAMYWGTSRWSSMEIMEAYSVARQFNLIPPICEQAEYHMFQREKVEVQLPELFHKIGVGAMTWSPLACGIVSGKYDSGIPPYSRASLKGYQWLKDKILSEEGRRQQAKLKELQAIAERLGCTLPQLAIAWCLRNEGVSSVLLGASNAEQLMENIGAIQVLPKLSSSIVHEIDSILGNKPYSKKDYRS

Take `O=C(NCCN1CCOCC1)c1ccc(=O)oc1`: in assay [1], the cell count stood at 515. In addition, the inhibition (as a rule, the drop in the measured response relative to a control, in per cent) in [1] is -7.5% (inactive); in [2], 70.5% (active); in [4] it was 4.37% (inactive); in assay [9] it was -15.9% (inactive). The same molecule came in with a nuclei count in assay [2] of 102%. Besides, the z-score in [3] (setting [10]) came to 0.12; in [3] (setting [11]), 1.12; in assay [3] (setting [12]), 0.0878. For the same molecule, the fluorescence slope in assay [5] was -0.481 (inactive); in assay [7] it was 0.0085 (inactive). The NADPH fluorescence slope in assay [6] was -8.3e-05 (inactive). For the same molecule, in [8], the outcome was inactive.

`COC(=O)c1ccccc1NC(=O)C1COc2ccccc2O1` (stereo unspecified): the cell count in [1] came to 655. The inhibition in assay [1] is -10% (inactive); in assay [2] it was 1.5% (inactive); in [4], -0.674% (inactive); in assay [9], 3.4% (inactive). Besides, the nuclei count in [2] was 169%. In addition, the z-score is 1.14 in [3] (setting [10]), -0.164 in assay [3] (setting [11]) and -1.54 in assay [3] (setting [12]). The fluorescence slope in assay [5] was -0.465 (inactive); in assay [7] it was 0.00637 (inactive). In addition, the NADPH fluorescence slope in [6] is -5.2e-05 (inactive). Also, the result in assay [8] was inactive.

For the molecule `CC(C)C(=O)N1CCN(c2nc(-c3ccccc3)c3c(c2C#N)CC(C)(C)OC3)CC1`, the cell count in [1] was 607. In addition, the inhibition is -3.4% (inactive) in [1], -9.6% (inactive) in assay [2], -2.29% (inactive) in [4] and 26.8% (inactive) in assay [9]. The molecule also displayed a nuclei count in [2] of 163%. In addition, the z-score in assay [3] (setting [10]) was 0.152; in [3] (setting [11]), 0.868; in [3] (setting [12]), -0.257. Moreover, the results for the fluorescence slope in [5] and in assay [7] were -0.366 (inactive) and 0.00797 (inactive), respectively. Further, the NADPH fluorescence slope in assay [6] is -2.4e-05 (inactive). The molecule was called inactive in assay [8].

On to `CCN(CC)CCOC(=O)c1c(C)n(C)c2ccc(OC)cc12`, for which the cell count in assay [1] amounted to 669. The inhibition is -3.7% (inactive) in [1], -50.2% (inactive) in assay [2], 4.37% (inactive) in assay [4] and 32.6% (inactive) in [9]. Further, the nuclei count in assay [2] is 150%. Further, the z-score is 0.791 in [3] (setting [10]), -1.04 in [3] (setting [11]) and -1.03 in assay [3] (setting [12]). Also, the fluorescence slope was -0.466 (inactive) in assay [5] and 0.00645 (inactive) in assay [7]. Also, the NADPH fluorescence slope in assay [6] was -0.000107 (inactive). The molecule was called inactive in assay [8].

In the case of `COc1ccc(CSC2=NCCN2)cc1Cl`, the cell count in assay [1] amounted to 382. For the same molecule, the inhibition in assay [1] was -2.2% (inactive); in assay [2] it was -95.2% (inactive); in assay [4], 9.42% (inactive); in [9], 143% (active). In [2], this molecule gave a nuclei count of 83.1%. Besides, the z-score in assay [3] (setting [10]) was -0.238; in assay [3] (setting [11]), 2.09; in assay [3] (setting [12]), 0.748. Also, the fluorescence slope in assay [5] is -0.459 (inactive); in [7] it was 0.00397 (inactive). Moreover, the NADPH fluorescence slope in [6] was -7e-05 (inactive). In addition, the molecule was called inactive in [8].

Regarding `CCN(CC)c1nc(-c2cccc(OC)c2O)nc2ccccc12`, in assay [1], the cell count turned out to be 624. For the same molecule, the inhibition in [1] was -3.5% (inactive); in assay [2], -45.9% (inactive); in assay [4] it was 4.37% (inactive); in assay [9], 15.7% (inactive). The nuclei count in [2] is 171%. Further, the z-score in assay [3] (setting [10]) is -1.06; in assay [3] (setting [11]), -1.37; in assay [3] (setting [12]), 0.629. Further, the fluorescence slope in assay [5] is -0.5 (inactive); in assay [7] it was 0.005 (inactive). The NADPH fluorescence slope in assay [6] is -9.9e-05 (inactive). For the same molecule, the outcome in assay [8] was inactive.

With `CCOCCn1c(SC)nc2c1c(=O)[nH]c(=O)n2C`, the cell count in assay [1] worked out at 498. The inhibition in assay [1] was 6.3% (inactive); in [2], -6% (inactive); in assay [4] it was 12.8% (inactive); in assay [9], 44.4% (inactive). This molecule also displayed a nuclei count in [2] of 122%. The z-score in assay [3] (setting [10]) was 1.57; in assay [3] (setting [11]), -1.62; in assay [3] (setting [12]), 0.579. Besides, the fluorescence slope in assay [5] is -0.529 (inactive); in [7] it was 0.00609 (inactive). Further, the NADPH fluorescence slope in assay [6] was -3.7e-05 (inactive). For the same molecule, in assay [8], the molecule was classed as inactive.
